# Laboratory results from ChEMBL document CHEMBL1255201, “A novel arylethynyltriazole acyclonucleoside inhibits proliferation of drug-resistant pancreatic cancer cells” (2010).
# Tested on: MIA PaCa-2
# Assay: Growth inhibition of human MIAPaCa2 cells after 48 hrs by MTT assay
# Format: functional
# Summary of the method: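 Cells seeded at 15,000/well, attached overnight, then medium replaced with fresh medium alone (control) or medium containing compound; 48 h at 37 °C, 5% CO2. Viable cells quantified by MTT colorimetric assay.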
smiles,measurement,value
Nc1ccn([C@@H]2O[C@H](CO)[C@@H](O)C2(F)F)c(=O)n1 [GEMCITABINE],inhibition (INH),30%
